A word on the MIC: it is the lowest concentration that inhibits growth of the organism.

In brackets after ≈: the same amount, converted by molar mass.

The target of test [1] is T1, Sterol 24-C-methyltransferase (Yarrowia lipolytica) (UniProt Q6C2D9).
T1 sequence (whole entry): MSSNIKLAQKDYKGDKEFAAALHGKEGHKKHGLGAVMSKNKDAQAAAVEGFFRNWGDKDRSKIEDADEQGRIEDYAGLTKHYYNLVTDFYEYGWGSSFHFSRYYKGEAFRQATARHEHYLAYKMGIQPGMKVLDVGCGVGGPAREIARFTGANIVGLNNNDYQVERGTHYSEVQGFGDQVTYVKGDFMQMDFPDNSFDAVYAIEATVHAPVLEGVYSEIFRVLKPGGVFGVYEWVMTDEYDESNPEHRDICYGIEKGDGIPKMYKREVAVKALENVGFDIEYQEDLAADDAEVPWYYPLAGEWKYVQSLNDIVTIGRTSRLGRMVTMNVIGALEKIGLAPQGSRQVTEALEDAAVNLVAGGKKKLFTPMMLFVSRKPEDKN
In words: Inhibition of Yarrowia lipolytica 24-SMT assessed as dehydroergosterol-3-trimethylsilyl derivative at 0.1 ug/mL after 48 hrs by GC-MS analysis relative to untreated control. On the set-up: scale not given: the % may be the effect or the level left. The gist of the method: (§1)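 Whole-cell sterol profiling. Y. lipolytica at 50,000 CFU/mL was exposed to compounds added from ethanol for 48 ± 2 h at 28 °C, and the MIC/2 and/or MIC/4 wells were used. Cells were pelleted and PBS-washed, then saponified in 1 M NaOH at 70 °C for 1 h. Sterols were extracted into TBME with a cholesterol internal standard and silylated to TMS ethers. GC-MS full scan, with each sterol given as % of total integrated quantifier-ion area.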

The target in test [2] is T1, Sterol 24-C-methyltransferase (Yarrowia lipolytica). In words: Inhibition of Yarrowia lipolytica 24-SMT assessed as cholesta-7,24-dien-3-trimethylsilyl derivative at 0.1 ug/mL after 48 hrs by GC-MS analysis relative to untreated control. On the set-up: scale not given: the % may be the effect or the level left. The gist of the method: as §1
The target is the same in test [3]. In words: Inhibition of Yarrowia lipolytica 24-SMT assessed as 5-dehydroepisterol-3-trimethylsilyl derivative at 0.1 ug/mL after 48 hrs by GC-MS analysis relative to untreated control. On the set-up: scale not given: the % may be the effect or the level left. In a few lines:
as §1

Test [4] shares this target. In words: Inhibition of Yarrowia lipolytica 24-SMT assessed as lanosterol-3-trimethylsilyl derivative at 0.1 ug/mL after 48 hrs by GC-MS analysis relative to untreated control. On the set-up: scale not given: the % may be the effect or the level left. In a few lines:
as §1

The subject of test [5] is Yarrowia lipolytica. In words: Antimicrobial activity against Yarrowia lipolytica after 48 hrs. The class given is functional. In a few lines:
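Broth dilution MIC per DIN 58940-84. Log-phase Y. lipolytica in yeast extract/peptone/glucose medium, counted against a 0.5 McFarland standard (A570) and seeded at 50,000 CFU/mL in 2 mL wells. Compounds added from ethanol; final concentrations 2 to 0.06125 µg/mL unless otherwise stated. Plates incubated 48 ± 2 h at 28 °C. MIC is the lowest concentration with no visible growth.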

For test [6], the target named is T1, Sterol 24-C-methyltransferase (Yarrowia lipolytica). In words: Inhibition of Yarrowia lipolytica 24-SMT assessed as zymosterol-3-trimethylsilyl derivative level at 0.1 ug/mL after 48 hrs by GC-MS analysis relative to untreated control. On the set-up: scale not given: the % may be the effect or the level left. The gist of the method:
as §1

For test [7] the target is unchanged. In words: Inhibition of Yarrowia lipolytica 24-SMT assessed as cholesta-5,7,24-trien-3-trimethylsilyl derivative at 0.1 ug/mL after 48 hrs by GC-MS analysis relative to untreated control. Also noted: scale not given: the % may be the effect or the level left. The gist of the method:
as §1

Test [8] shares this target. In words: Inhibition of Yarrowia lipolytica 24-SMT assessed as dehydroergosterol-3-trimethylsilyl derivative at 0.2 ug/mL after 48 hrs by GC-MS analysis relative to untreated control. On the set-up: scale not given: the % may be the effect or the level left. In a few lines: as §1
The target is the same in test [9]. In words: Inhibition of Yarrowia lipolytica 24-SMT assessed as 14-alpha-methylergosta-8,24(28)-dien-3beta,6alpha-di-trimethylsilyl derivative at 0.2 ug/mL after 48 hrs by GC-MS analysis relative to untreated control. On the set-up: scale not given: the % may be the effect or the level left. The gist of the method:
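Y. lipolytica whole cells, inoculated at 50,000 CFU/mL in yeast extract/peptone/glucose medium, exposed to compound (ethanol solution, 10 µL per 2 mL well), 48 ± 2 h, 28 °C. Wells at MIC/2 and/or MIC/4 pelleted, saponified in 1 M NaOH at 70 °C for 1 h, extracted with TBME and silylated. GC–MS with cholesterol internal standard. Each sterol given as percent of total integrated area; ethanol-only wells as control.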

Test [10] has the same target. In words: Inhibition of Yarrowia lipolytica 24-SMT assessed as lanosterol-3-trimethylsilyl derivative at 0.2 ug/mL after 48 hrs by GC-MS analysis relative to untreated control. On the set-up: scale not given: the % may be the effect or the level left. The gist of the method: as §1
Test [11] has the same target. In words: Inhibition of Yarrowia lipolytica 24-SMT assessed as ergosterol-3-trimethylsilyl derivative level at 0.2 ug/mL after 48 hrs by GC-MS analysis relative to untreated control. On the set-up: scale not given: the % may be the effect or the level left. The gist of the method: as §1
Test [12] shares this target. In words: Inhibition of Yarrowia lipolytica 24-SMT assessed as 5-dehydroepisterol-3-trimethylsilyl derivative at 2 ug/mL after 48 hrs by GC-MS analysis relative to untreated control. On the set-up: scale not given: the % may be the effect or the level left. The gist of the method:
as §1

Test [13] shares this target. In words: Inhibition of Yarrowia lipolytica 24-SMT assessed as 5-dehydroepisterol-3-trimethylsilyl derivative at 1 ug/mL after 48 hrs by GC-MS analysis relative to untreated control. Also noted: scale not given: the % may be the effect or the level left. The gist of the method: as §1
For test [14] the target is unchanged. In words: Inhibition of Yarrowia lipolytica 24-SMT assessed as cholesta-7,24-dien-3-trimethylsilyl derivative at 2 ug/mL after 48 hrs by GC-MS analysis relative to untreated control. Also noted: scale not given: the % may be the effect or the level left. In a few lines:
as §1

Test [15] shares this target. In words: Inhibition of Yarrowia lipolytica 24-SMT assessed as dehydroergosterol-3-trimethylsilyl derivative at 1 ug/mL after 48 hrs by GC-MS analysis relative to untreated control. Also noted: scale not given: the % may be the effect or the level left. In a few lines: as §1
For test [16] the target is unchanged. In words: Inhibition of Yarrowia lipolytica 24-SMT assessed as dehydroergosterol-3-trimethylsilyl derivative at 2 ug/mL after 48 hrs by GC-MS analysis relative to untreated control. On the set-up: scale not given: the % may be the effect or the level left. The gist of the method:
as §1

For test [17] the target is unchanged. In words: Inhibition of Yarrowia lipolytica 24-SMT assessed as zymosterol-3-trimethylsilyl derivative level at 2 ug/mL after 48 hrs by GC-MS analysis relative to untreated control. On the set-up: scale not given: the % may be the effect or the level left. In a few lines:
as §1

The target is the same in test [18]. In words: Inhibition of Yarrowia lipolytica 24-sterol C-methyltransferase assessed as ergosterol-3-trimethylsilyl derivative level at 2 ug/mL after 48 hrs by GC-MS analysis relative to untreated control. Also noted: scale not given: the % may be the effect or the level left. In a few lines:
as §1

The target is the same in test [19]. In words: Inhibition of Yarrowia lipolytica 24-sterol C-methyltransferase assessed as ergosterol-3-trimethylsilyl derivative level at 1 ug/mL after 48 hrs by GC-MS analysis relative to untreated control. Also noted: scale not given: the % may be the effect or the level left. The gist of the method: as §1
Test [20] shares this target. In words: Inhibition of Yarrowia lipolytica 24-sterol C-methyltransferase assessed as cholesta-5,7,24-trien-3-trimethylsilyl derivative at 1 ug/mL after 48 hrs by GC-MS analysis relative to untreated control. Also noted: scale not given: the % may be the effect or the level left. In a few lines: as §1
The target is the same in test [21]. In words: Inhibition of Yarrowia lipolytica 24-SMT assessed as cholesta-5,7,24-trien-3-trimethylsilyl derivative at 2 ug/mL after 48 hrs by GC-MS analysis relative to untreated control. Also noted: scale not given: the % may be the effect or the level left. In a few lines:
as §1

The target is the same in test [22]. In words: Inhibition of Yarrowia lipolytica 24-SMT assessed as cholesta-7,24-dien-3-trimethylsilyl derivative at 1 ug/mL after 48 hrs by GC-MS analysis relative to untreated control. Also noted: scale not given: the % may be the effect or the level left. The gist of the method: as §1
The target is the same in test [23]. In words: Inhibition of Yarrowia lipolytica 24-SMT assessed as dehydroergosterol-3-trimethylsilyl derivative at 0.06 ug/mL after 48 hrs by GC-MS analysis relative to untreated control. On the set-up: scale not given: the % may be the effect or the level left. In a few lines:
as §1

The target is the same in test [24]. In words: Inhibition of Yarrowia lipolytica 24-SMT assessed as cholesta-7,24-dien-3-trimethylsilyl derivative at 0.06 ug/mL after 48 hrs by GC-MS analysis relative to untreated control. On the set-up: scale not given: the % may be the effect or the level left. In a few lines:
as §1

Test [25] shares this target. In words: Inhibition of Yarrowia lipolytica 24-SMT assessed as 5-dehydroepisterol-3-trimethylsilyl derivative at 0.06 ug/mL after 48 hrs by GC-MS analysis relative to untreated control. On the set-up: scale not given: the % may be the effect or the level left. In a few lines: as §1
Test [26] shares this target. In words: Inhibition of Yarrowia lipolytica 24-SMT assessed as zymosterol-3-trimethylsilyl derivative level at 0.06 ug/mL after 48 hrs by GC-MS analysis relative to untreated control. On the set-up: scale not given: the % may be the effect or the level left. The gist of the method:
as §1

For test [27] the target is unchanged. In words: Inhibition of Yarrowia lipolytica 24-sterol C-methyltransferase assessed as ergosterol-3-trimethylsilyl derivative level at 0.06 ug/mL after 48 hrs by GC-MS analysis relative to untreated control. On the set-up: scale not given: the % may be the effect or the level left. The gist of the method: as §1
Test [28] has the same target. In words: Inhibition of Yarrowia lipolytica 24-SMT assessed as cholesta-5,7,24-trien-3-trimethylsilyl derivative at 0.06 ug/mL after 48 hrs by GC-MS analysis relative to untreated control. On the set-up: scale not given: the % may be the effect or the level left. In a few lines: as §1

Take `CC(C)CNC[C@@H](C)[C@H]1CC[C@H]2C3=CC[C@H]4C[C@@H](O)CC[C@]4(C)[C@H]3CC[C@]12C`: the Activity was 47.6% in test [1]; 3.1% in test [2]; 4.4% in test [3]; 0.3% in test [4]; 1.2% in test [6]; 43.3% in [7]. The same compound gave an MIC in test [5] of 0.25 µg/mL (≈ 0.645 µM).
Consider `CC(=O)N1CCN(c2ccc(OCC3COC(Cn4ccnc4)(c4ccc(Cl)cc4Cl)O3)cc2)CC1` (stereo unspecified) [KETOCONAZOLE], for which the Activity in [8] was determined as 59.1%; in [9] it was 2.4%; in [10], 28.9%; in test [11] it was 9.6%. Further, in test [5], the lowest concentration to inhibit growth (MIC) was 0.5 µg/mL (≈ 0.941 µM).
For `C[C@H](CNCCN1CCCC1)[C@H]1CC[C@H]2C3=CC[C@H]4C[C@@H](O)CC[C@]4(C)[C@H]3CC[C@]12C`, the Activity in test [12] is 3.6%; in test [13] it was 4.8%; in test [14], 6%; in [15], 65.4%; in [16] it was 40.1%; in test [17], 0.4%. Moreover, the Activity in test [18] is 3.3%; in test [19] it was 1.7%; in [20], 24.3%; in test [21] it was 46.6%; in test [22] it was 3.6%. Besides, in [5], the minimum inhibitory concentration (MIC) is over 2 µg/mL.
In the case of `CCCCCNC[C@@H](C)[C@H]1CC[C@H]2C3=CC[C@H]4C[C@@H](O)CC[C@]4(C)[C@H]3CC[C@]12C`, the Activity was 68.9% in test [23]; 1.6% in [24]; 3.8% in test [25]; 0.4% in [26]; 4.9% in [27]; 20.4% in [28]. In addition, inhibition of growth in test [5] (MIC) required 0.25 µg/mL (≈ 0.622 µM).
